Screening results from PubChem.
Shown are actives, neighbours in structure and some others; about 4.7% of the full set was active somewhere.
MPTP block = permeability transition pore inhibition. isolated mouse mitochondria, Ca2+ swelling absorbance, 30 min. inhibition, % at 10 µM. hit rate 1.4% among 360,000. AID 602449;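 active = inhibition of 50% or more, scaled per plate between neutral and stimulator controls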;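 also: 0% = DMSO wells given calcium and 100% = 1 mM EGTA wells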
ADAM17 inh = inhibitors of human ADAM17 | P78536 | recombinant ADAM17, EDANS/DABCYL FRET peptide cleavage | inhibition, % at 6.95 µM | hit rate 0.83% among 370,000 | AID 720648;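 active = inhibition above the mean of compounds lying between control limits plus 3 SD, set per campaign, cut at about 8.5% in these data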;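 also: 0% = DMSO-only wells as the low control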
ADAM10 inh = inhibits human ADAM10 | O14672 | recombinant ADAM10, EDANS/DABCYL FRET peptide cleavage, 3 h | inhibition, % at 7 µM | hit rate 0.62% among 370,000 | AID 720582;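 active = inhibition above a per-campaign cutoff equal to the mean of compounds falling between control-based bounds plus 3 SD, cut at about 20% in these data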;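 also: 0% = DMSO wells while the 100% control is not disclosed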
Target sequence (O14672 214-748 limits assumed): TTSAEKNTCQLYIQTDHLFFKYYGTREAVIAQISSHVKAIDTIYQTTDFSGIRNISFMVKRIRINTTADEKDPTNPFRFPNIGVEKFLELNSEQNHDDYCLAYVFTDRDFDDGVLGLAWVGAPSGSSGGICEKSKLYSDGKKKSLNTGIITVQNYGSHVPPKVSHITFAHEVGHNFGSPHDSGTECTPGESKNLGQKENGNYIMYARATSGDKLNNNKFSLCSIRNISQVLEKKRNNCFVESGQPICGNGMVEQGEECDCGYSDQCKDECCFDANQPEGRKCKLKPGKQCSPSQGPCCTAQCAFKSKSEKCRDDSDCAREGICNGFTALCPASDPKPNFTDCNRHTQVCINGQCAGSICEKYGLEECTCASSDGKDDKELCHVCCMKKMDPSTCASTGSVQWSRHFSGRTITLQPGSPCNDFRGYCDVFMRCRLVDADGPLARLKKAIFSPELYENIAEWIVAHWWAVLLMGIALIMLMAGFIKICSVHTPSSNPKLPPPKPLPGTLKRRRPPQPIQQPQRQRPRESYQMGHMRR
GRIN3A LBD mod = modulators (binders) of human NR3A ligand-binding domain. AID 1259313. NR3A LBD differential scanning fluorimetry, Tm shift; 0% = protein alone, 100% = glycine-bound protein. hit rate 2.5% among 340,000. Tm shift relative to glycine control, % at 25 µM;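 active = melting temperature shift of at least 10% of the positive control shift, at one fixed dose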
SKN-1 inh = blocks SKN-1 activity in C. elegans | C. elegans VP596 Pgst-4::GFP/RFP ratio, acrylamide-induced, 24 h | inhibition, % at 21.8 µM | hit rate 0.49% among 360,000 | AID 624304;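 active = interference check ratio from 0.5 to 1.5 plus GFP to RFP signal ratio inhibition reaching or exceeding a fixed threshold, cut at about 30% in these data, passing the limit was not always enough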
MT1-MMP act inh = blocks activation of human MT1-MMP | hit rate 0.061% among 360,000 | HT1080 RFP-PRO-GFP cells, GFP/RFP ratio fluorescence, overnight; percent of plate control window, DMSO zero | GFP/RFP ratio change, % at 20 µM;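 active = GFP/RFP ratio change of at least 30% with cell ATP level not reduced by more than half and red fluorescence within 50% of control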
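Assay system – RFP-PRO-GFP reporter HT1080 cells · Compound dosing – single dose of 20 µM compound, 1% DMSO final · Incubation – overnight compound exposure at 37 °C · Measure – GFP/RFP fluorescence ratio · Benchmarks – DMSO wells and RFP-L50D-GFP cells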
ADAM10 confirm = confirmation of inhibitors of human ADAM10. inhibition, % at 6.95 µM. shares compounds with ADAM10 inh. hit rate 1% among 2,100. AID 743208. ADAM10 QFRET peptide cleavage, EDANS fluorescence;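 active = inhibition above about 20% chosen separately for each screening run, limit read from the data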;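 also: 0% = DMSO wells and 100% = marimastat wells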
ADAM17 ctr = inhibits human ADAM17 in ADAM10 exosite counter-screen; shares compounds with ADAM10 inh; ADAM17 QFRET peptide cleavage, EDANS fluorescence; inhibition, % at 6.95 µM; hit rate 0.5% among 2,100; AID 743214;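 active = mean triplicate inhibition above the solvent-only control wells' mean plus 3 SD, cut at about 12% in these data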;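 also: 0% = DMSO wells and 100% = marimastat wells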
The depositor's hits bear a star; . = no result shown.

SMILES	MPTP block	ADAM17 inh	ADAM10 inh	GRIN3A LBD mod	SKN-1 inh	MT1-MMP act inh	ADAM10 confirm	ADAM17 ctr
CC(OC(=O)c1ccc(Cl)c(S(N)(=O)=O)c1)C(=O)NCC1CCCCC1 (configuration not stated)	-2	-1	-9	3	-9	3	.	.
COc1ccc(CCNC(=O)COc2ccc(S(=O)(=O)NC3CCCCC3)cc2Cl)cc1	1	7	23*	-28	0	2	3	1
CCOc1ccc(C=NNc2ccc(S(=O)(=O)Nc3ccccc3C(=O)O)cc2[N+](=O)[O-])cc1	38	.	.	5	-9	18	.	.
COc1ccc(C(=O)N2CC3(CC(c4cccc(NC(=O)COc5ccc(Cl)cc5)c4)=NO3)C[C@@H]2C(N)=O)cc1 (some centres not stated)	0	5	23*	-2	8	2	3	1
COCCN1C(=O)N(c2cccc(C)c2)C(=O)C1CC(=O)Nc1ccc(OC)cc1 (configuration not stated)	0	-2	20*	7	1	0	0	0
CC(C)Oc1ccc(NC(=O)c2ccncc2)cc1	4	-1	78*	-2	29	0	-2	0
CC(C)(C)c1ccc(C2(C)NC(=O)N(CC(=O)NCc3cccs3)C2=O)cc1 (configuration not stated)	1	5	7	-2	9	0	.	.
CN(C(=O)c1ccc(NC(=O)Cc2ccc(NC(=O)C3CCCN(S(=O)(=O)c4cccc([N+](=O)[O-])c4)C3)cc2)cc1)C1CCCC1 (configuration not stated)	1	8	23*	6	13	3	4	1
CCCOP(=O)(c1ccc(N(C)C)cc1)C(Nc1ccccc1)c1ccc(N(C)C)cc1 (configuration not stated)	2	3	-3	-3	-3	-6	.	.
COc1ccc2nc(SCC(=O)Nc3ccc(S(=O)(=O)N4CCCC4)cc3)c(C#N)cc2c1	-1	-4	72*	-1	40*	-42	20*	10
CCOc1ccc(NC(=O)c2ccc(CN3CCc4ccccc4C3)cc2)cc1	2	8	20*	0	-16	-5	11	5
Cc1ccccc1S(=O)(=O)N1C(c2ccc(Cl)c(Cl)c2)CC=C(C(=O)O)C1c1cccc(Br)c1 (configuration not stated)	0	1	20*	.	14	-2	2	0
O=C(Cn1ncc2c1-c1ccccc1OC2)Nc1ccc(S(=O)(=O)N2CCCCC2)cc1	0	10*	22*	2	-4	3	7	2
Clc1ccccc1Nc1c2c(nc3ncnn13)CCC2	0	0	-2	-1	12	8	.	.
COC(=O)[C@]12C[C@H](CC(=O)NCc3ccccc3)C(=O)N(Cc3cccc4ccccc34)C1=C[C@H](C(C)C)O[C@@H]2C1CC1	.	8	23*	.	.	.	10	3
CC(=O)Oc1ccc(-c2ccc(C(=O)Nc3cccc(S(=O)(=O)N4CCOCC4)c3)cc2)cc1	-2	5	7	4	3	8	.	.
Cc1cc(C(=O)NC2CCCC(C)C2C)c2ccccc2n1 (configuration not stated)	-1	-25	-5	0	0	-3	.	.
COc1ccccc1NC(=O)CN(c1ccc(C23CC4CC(CC(C4)C2)C3)cc1)S(C)(=O)=O	1	4	22*	-1	12	-17	16	5
CC(C)C(=O)OCC(=O)Nc1ccc(N=Nc2ccccc2)cc1	2	7	25*	-3	23	13	0	1
CC(C)c1ccc(NC2CCCN(C(=O)CCN3CCCO3)C2)cc1 (configuration not stated)	0	-2	-4	1	8	-2	.	.
CCC(C)NCCOCCOc1cc(C)c(Cl)c(C)c1 (configuration not stated)	4	0	3	1	2	-3	.	.
CCOC(=O)C1C(=O)C=C(C)C(C(=O)OCC)C1c1cccc([N+](=O)[O-])c1 (configuration not stated)	-1	1	20*	-1	8	2	2	0
COc1ccc(NC(=O)CSc2nccn2C)c([N+](=O)[O-])c1	0	1	1	-1	2	4	.	.
O=C(NC(=S)Nc1ccc(F)c(Cl)c1)C1CC1	0	-5	-7	1	13	1	.	.
COc1ccccc1NS(=O)(=O)c1cccc(C(=O)OCc2nc3ccccc3s2)c1	-7	8	21*	-16	5	-3	7	2
SMILES	MPTP block	ADAM17 inh	ADAM10 inh	GRIN3A LBD mod	SKN-1 inh	MT1-MMP act inh	ADAM10 confirm	ADAM17 ctr
C[C@@H]1CCCCO[C@@H](CN(C)S(=O)(=O)c2ccc(F)cc2)[C@@H](C)CN([C@H](C)CO)C(=O)c2cc(N(C)C)ccc2O1	0	1	-4	.	7	-4	.	.
Cc1n[nH]c(=O)c2c(NC(=O)COC(=O)/C=C/c3cccc(C(F)(F)F)c3)oc(C)c12	-1	-6	-3	0	5	7	.	.
CCOC(=O)C1=CCN(S(=O)(=O)c2ccccc2C(=O)OC)C1c1ccc(Cl)cc1 (configuration not stated)	0	-1	-7	.	1	1	.	.
C[C@@H]1CN([C@H](C)CO)C(=O)c2cc(NC(=O)Nc3ccc(C(F)(F)F)cc3)ccc2O[C@H]1CN(C)C(=O)Nc1ccc(F)cc1	-1	8	35*	18*	12	13	8	2
Cc1ccc(OCCNC(=O)c2cccc(S(=O)(=O)NCc3ccccc3)c2)cc1	0	3	21*	-9	-1	-8	2	0
c1coc(CNC2CCCCC2)c1	2	-4	7	0	-13	2	.	.
COc1ccc(C(Nc2cc(C)ccn2)c2ccc3ccc(C)nc3c2O)cc1 (configuration not stated)	4	1	23*	-3	-5	5	20*	5
CCOC(=O)CCC(=O)Nc1cc(S(=O)(=O)N2CCOCC2)ccc1N1CCCCC1	-1	-1	22*	0	6	.	0	0
O=C(NO)c1ccc(C(=O)N(C2CCCCC2)C2CCCCC2)cc1	1	4	30*	-1	14	-1	22*	2
COc1cc(C)c(S(=O)(=O)NCCCn2ccnc2)cc1C	1	-7	2	-1	1	0	.	.
O=S(=O)(c1cccc(C(F)(F)F)c1)N1CCC(CO)(CCCc2ccccc2)CC1	2	8	22*	-1	8	3	1	1
CC(O)(c1ccccc1)c1nc(-c2csc3ccccc23)cs1 (configuration not stated)	1	7	21*	.	-4	1	5	2
S=c1[nH]nc(CSc2nc3ccccc3s2)n1Cc1ccccc1	0	1	22*	-18	-12	2	-1	0
CC(C)(C)NC(=O)C1C(c2ccc(C(F)(F)F)cc2)=Nc2ccccc2N1C(=O)c1cccc(C(F)(F)F)c1 (configuration not stated)	2	-6	-21	.	-1	-7	.	.
